Measurements reported in ChEMBL document CHEMBL1127375, “Nucleic acid related compounds. 84. Synthesis of 6'-(E and Z)-halohomovinyl derivatives of adenosine, inactivation of S-adenosyl-L-homocysteine hydrolase, and correlation of anticancer and antiviral potencies with enzyme inhibition” (J Med Chem, 1994).
Converted amounts (≈) assume the structure as drawn.

What was measured:
L1210 = test: Tested for in vitro cytostatic activity against murine leukemia L1210; assay type: functional, cell-based; settings: Mus musculus
How it was run: (§1)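 Cells seeded at 5 × 10^5/mL (murine L1210 leukemia, FM3A mammary carcinoma) or 7.5 × 10^5/mL (human Molt-4 clone 8, CEM) and exposed to varying compound concentrations. Incubation at 37 °C in humidified CO2 was 2 days for L1210/FM3A and 3 days for Molt-4/CEM. Viable cells were Coulter-counted; IC50 is the concentration reducing viable cell number by 50%. Means of at least two to three determinations.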

CCRF-CEM = test: Tested for in vitro cytostatic activity against CEM cells; assay type: functional, cell-based; settings: Homo sapiens; how it was run: as §1
FM3A = test: Tested for in vitro cytostatic activity against murine mammary carcinoma (FM3A); assay type: functional, cell-based; settings: Mus musculus; how it was run: as §1
HeLa [1] = test: Tested for the antiviral activity against Coxsackie B4 virus in human HeLa cells; assay type: functional
How it was run: (§2)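 Confluent E6SM, HeLa or Vero cultures were inoculated with 100 CCID50 of virus and allowed 1 h adsorption. Residual virus was removed, then cells were incubated with compound at 400, 200, 100 … μg/mL. Virus-induced cytopathicity was scored once complete in untreated infected controls. MIC is the minimum inhibitory concentration.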

MOLT-4 [2] = test: Tested for in vitro cytostatic activity against human lymphoblast Molt-4 (Clone8); assay type: functional, cell-based; how it was run: as §1
Vero [3] = test: Tested for the antiviral activity against forest virus in simian Vero cells; assay type: functional; settings: Chlorocebus sabaeus; how it was run: as §2
E6SM [4] = test: Tested for the antiviral activity against HSV-1 (KOS) in human E6SM cells; assay type: functional; how it was run: as §2
E6SM [5] = test: Tested for the antiviral activity against HSV-2 in human E6SM cells; assay type: functional; how it was run: as §2
Vero [6] = test: Tested for the antiviral activity against reovirus-1 in simian Vero cells; assay type: functional; settings: Chlorocebus sabaeus; how it was run: as §2
E6SM [7] = test: Tested for the antiviral activity against Vaccinia virus in human E6SM cells; assay type: functional; how it was run: as §2
E6SM [8] = test: Tested for the minimum cytotoxic concentration against E6SM cells; assay type: functional; settings: Homo sapiens
How it was run: (§3)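 Uninfected E6SM, HeLa or Vero cultures were incubated with serial compound concentrations (400, 200, 100 … μg/mL). Cytotoxicity was judged as microscopically detectable alteration of normal cell morphology. The value is the minimum concentration causing this alteration.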

Vero [9] = test: Tested for the minimum cytotoxic concentration against Vero cells; assay type: functional; settings: Chlorocebus sabaeus; how it was run: as §3
HeLa [10] = test: Tested for the minimum cytotoxic concentration against HeLa cells; assay type: functional; settings: Homo sapiens; how it was run: as §3
Vero [11] = test: Tested for the antiviral activity against Parainfluenza-3 virus in simian Vero cells; assay type: functional; settings: Chlorocebus sabaeus; how it was run: as §2
E6SM [12] = test: Tested for the antiviral activity against Vesicular stomatitis virus in human E6SM cells; assay type: functional; how it was run: as §2
HeLa [13] = test: Tested for the antiviral activity against Vesicular stomatitis virus in human HeLa cells; assay type: functional; how it was run: as §2
Vero [14] = test: Tested for the antiviral activity against Sindbis virus in simian Vero cells; assay type: functional; settings: Chlorocebus sabaeus; how it was run: as §2
[15] = Tested ratio of kinact to that of Ki
How it was run: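 Purified recombinant human placental AdoHcy hydrolase (10 nM) preincubated with various inhibitor concentrations for various times at 37 °C, pH 7.2, in 50 mM potassium phosphate with 1 mM EDTA. Residual activity was measured in the synthetic direction by adding Ado and homocysteine for 5 min. The reaction was stopped with perchloric acid and AdoHcy quantified by C-18 HPLC at 258 nm. Ki and kinact were derived from 1/Kapp = 1/kinact + Ki/kinact[I].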

Adenosylhomocysteinase [16] = biological target: T1, Adenosylhomocysteinase (Homo sapiens, UniProt P23526); test: Tested for kinetic constant for the inhibition of recombinant human placental S-Adenosyl-L-homocysteine Hydrolase
Target sequence in this assay (P23526 whole entry): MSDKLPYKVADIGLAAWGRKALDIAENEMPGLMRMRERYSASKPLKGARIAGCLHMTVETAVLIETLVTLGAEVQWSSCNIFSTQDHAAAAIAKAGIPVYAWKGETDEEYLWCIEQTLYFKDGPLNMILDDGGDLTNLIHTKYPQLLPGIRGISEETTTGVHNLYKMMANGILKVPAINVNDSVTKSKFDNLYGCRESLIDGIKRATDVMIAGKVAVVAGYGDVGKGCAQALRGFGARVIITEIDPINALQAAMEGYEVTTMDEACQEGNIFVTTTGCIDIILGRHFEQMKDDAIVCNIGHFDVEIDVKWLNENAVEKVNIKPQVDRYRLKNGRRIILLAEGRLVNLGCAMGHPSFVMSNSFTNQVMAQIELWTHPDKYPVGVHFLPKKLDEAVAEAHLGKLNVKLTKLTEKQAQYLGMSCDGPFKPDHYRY

Adenosylhomocysteinase [17] = biological target: T1, Adenosylhomocysteinase
Target sequence in this assay (P23526 2-432 limits assumed): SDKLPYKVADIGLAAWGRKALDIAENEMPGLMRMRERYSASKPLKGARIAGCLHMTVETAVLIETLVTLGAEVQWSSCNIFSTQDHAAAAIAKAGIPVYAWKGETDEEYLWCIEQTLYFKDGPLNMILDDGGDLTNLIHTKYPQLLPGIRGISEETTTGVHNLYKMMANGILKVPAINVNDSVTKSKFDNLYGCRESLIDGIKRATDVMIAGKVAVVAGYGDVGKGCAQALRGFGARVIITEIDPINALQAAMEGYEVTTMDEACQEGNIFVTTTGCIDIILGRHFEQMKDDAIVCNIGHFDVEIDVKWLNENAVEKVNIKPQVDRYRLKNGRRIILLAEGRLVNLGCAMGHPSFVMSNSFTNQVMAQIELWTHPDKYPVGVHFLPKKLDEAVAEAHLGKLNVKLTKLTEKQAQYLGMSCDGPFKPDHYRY

HeLa [18] = test: Tested for the antiviral activity against polio-1 virus in human HeLa cells; assay type: functional; how it was run: as §2
HeLa [19] = test: Tested for the antiviral activity against Coxsackie B4 virus in Human HeLa cells; assay type: functional; how it was run: as §2
E6SM [20] = test: Tested for the minimum cytotoxic concentration on E6SM cells; assay type: functional; settings: Homo sapiens; how it was run: as §3
HeLa [21] = test: Tested for the minimum cytotoxic concentration on HeLa cells; assay type: functional; settings: Homo sapiens; how it was run: as §3
Vero [22] = test: Tested for the minimum cytotoxic concentration on Vero cells; assay type: functional; settings: Chlorocebus sabaeus; how it was run: as §3
E6SM [23] = test: Tested for the antiviral activity against HSV-2 in Human E6SM cells; assay type: functional; how it was run: as §2
Vero [24] = test: Tested for the antiviral activity against Parainfluenza-3 virus in Simian Vero cells; assay type: functional; settings: Chlorocebus sabaeus; how it was run: as §2
MOLT-4 [25] = test: Tested for in vitro cytostatic activity against Human lymphoblast Molt-4 (Clone8); assay type: functional, cell-based; how it was run: as §1

Structure (SMILES) | IC50 (L1210) | IC50 (CCRF-CEM) | IC50 (FM3A) | MIC (HeLa [1]) | IC50 (MOLT-4 [2]) | MIC (Vero [3]) | MIC (E6SM [4]) | MIC (E6SM [5]) | MIC (Vero [6]) | MIC (E6SM [7]) | MCC (E6SM [8]) | MCC (Vero [9]) | MCC (HeLa [10]) | MIC (Vero [11]) | MIC (E6SM [12]) | MIC (HeLa [13]) | MIC (Vero [14]) | Ratio [15] | Ki (Adenosylhomocysteinase [16]) | K inact (Adenosylhomocysteinase [17]) | other results
C=C(Br)[C@H]1OC(n2cnc3c(N)ncnc32)[C@H](O)[C@@H]1O (some centres undefined) | 25 µM | 13 µM | 47 µM |  |  |  |  |  |  |  |  |  |  |  |  |  |  |  |  |  | 
Nc1ncnc2c1ncn2[C@@H]1O[C@H](/C=C\I)[C@@H](O)[C@H]1O | 43 µM | 32 µM | 43 µM | > 200 µg/mL | 21 µM | > 200 µg/mL | > 200 µg/mL | > 200 µg/mL | 100 µg/mL (≈ 257 µM) | 20 µg/mL (≈ 51.4 µM) | > 200 µg/mL | > 200 µg/mL | > 200 µg/mL | > 200 µg/mL | 7 µg/mL (≈ 18 µM) | 7 µg/mL (≈ 18 µM) | > 200 µg/mL |  |  |  | 
Nc1ncnc2c1ncn2C1O[C@H](/C=C/I)[C@@H](O)[C@H]1O (some centres undefined) | 15 µM | 26 µM | 15 µM | > 100 µg/mL | 18 µM | > 200 µg/mL | > 100 µg/mL | > 100 µg/mL | > 200 µg/mL | 7 µg/mL (≈ 18 µM) | ≥ 200 µg/mL | ≥ 200 µg/mL | 200 µg/mL | > 200 µg/mL | 2 µg/mL (≈ 5.14 µM) | 7 µg/mL (≈ 18 µM) | > 200 µg/mL | 0.6 | 0.096 µM | 0.058 min⁻¹ | 
Nc1ncnc2c1ncn2[C@@H]1O[C@H](/C=C\Br)[C@@H](O)[C@H]1O | 104 µM | 65 µM | 134 µM | > 200 µg/mL | 93 µM | 150 µg/mL (≈ 438 µM) | 70 µg/mL (≈ 205 µM) | > 200 µg/mL | > 100 µg/mL | 150 µg/mL (≈ 438 µM) | > 200 µg/mL | ≥ 200 µg/mL | > 200 µg/mL | 150 µg/mL (≈ 438 µM) | 150 µg/mL (≈ 438 µM) | 150 µg/mL (≈ 438 µM) | 20 µg/mL (≈ 58.5 µM) |  |  |  | MIC (HeLa [18]): > 200 µg/mL
Nc1ncnc2c1ncn2C1O[C@H](/C=C/F)[C@@H](O)[C@H]1O (some centres undefined) | 301 µM | 147 µM | 287 µM |  | 266 µM |  | > 200 µg/mL | 150 µg/mL (≈ 533 µM) | 70 µg/mL (≈ 249 µM) | 70 µg/mL (≈ 249 µM) | > 200 µg/mL | > 200 µg/mL | > 200 µg/mL | 150 µg/mL (≈ 533 µM) | 100 µg/mL (≈ 356 µM) | > 100 µg/mL | 200 µg/mL (≈ 711 µM) | 0.008 | 1.3 µM | 0.01 min⁻¹ | MIC (HeLa [19]): > 100 µg/mL; MIC (HeLa [18]): 150 µg/mL (≈ 533 µM)
Nc1ncnc2c1ncn2[C@@H]1O[C@H](/C=C/Cl)[C@@H](O)[C@H]1O | 139 µM | 99 µM | 160 µM | > 200 µg/mL | 80 µM | > 100 µg/mL | > 200 µg/mL | > 200 µg/mL | > 100 µg/mL | 70 µg/mL (≈ 235 µM) | 400 µg/mL | ≥ 200 µg/mL | ≥ 200 µg/mL | > 200 µg/mL | 70 µg/mL (≈ 235 µM) | > 200 µg/mL | > 100 µg/mL | 0.13 | 0.11 µM | 0.014 min⁻¹ | MIC (HeLa [18]): > 200 µg/mL
Cc1ccc(S(=O)(=O)/C=C/[C@H]2OC(n3cnc4c(N)ncnc43)[C@H](O)[C@@H]2O)cc1 (some centres undefined) | 54 µM | 20 µM | 208 µM | > 400 µg/mL | 32 µM | > 400 µg/mL | 20 µg/mL (≈ 47.9 µM) |  | > 400 µg/mL | 20 µg/mL (≈ 47.9 µM) |  |  |  |  | > 100 µg/mL | > 400 µg/mL | > 400 µg/mL |  |  |  | MCC (E6SM [20]): 200 µg/mL; MCC (HeLa [21]): > 400 µg/mL; MCC (Vero [22]): > 400 µg/mL; MIC (HeLa [18]): > 400 µg/mL; MIC (E6SM [23]): 20 µg/mL (≈ 47.9 µM); MIC (Vero [24]): > 400 µg/mL
Nc1ncnc2c1ncn2[C@@H]1O[C@H](/C=C\Cl)[C@@H](O)[C@H]1O | 143 µM | 86 µM | 164 µM | > 100 µg/mL | 117 µM | 70 µg/mL (≈ 235 µM) | 70 µg/mL (≈ 235 µM) | > 100 µg/mL | 70 µg/mL (≈ 235 µM) | 20 µg/mL (≈ 67.2 µM) | ≥ 200 µg/mL | ≥ 100 µg/mL | ≥ 200 µg/mL | > 100 µg/mL | 20 µg/mL (≈ 67.2 µM) | 70 µg/mL (≈ 235 µM) | 20 µg/mL (≈ 67.2 µM) |  |  |  | 
Nc1ncnc2c1ncn2[C@@H]1O[C@H](/C=C/Br)[C@@H](O)[C@H]1O | 42 µM | 56 µM | 60 µM | > 100 µg/mL |  | > 100 µg/mL | 150 µg/mL (≈ 438 µM) |  | > 100 µg/mL | 20 µg/mL (≈ 58.5 µM) | ≥ 200 µg/mL | ≥ 200 µg/mL | ≥ 200 µg/mL | > 200 µg/mL | 7 µg/mL (≈ 20.5 µM) | 7 µg/mL (≈ 20.5 µM) | > 100 µg/mL | 0.21 | 0.134 µM | 0.028 min⁻¹ | IC50 (MOLT-4 [25]): 56 µM; MIC (E6SM [23]): > 100 µg/mL
